# Experimental data published in PubChem BioAssay AID704 (The Scripps Research Institute Molecular Screening Center, 2007).
# About 770 (0.79%) of roughly 97,000 compounds were called active.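 Rule for the calls: active = inhibition above the screen-wide mean plus 3 SD (cut at about 35% in these data); inactive = the rest.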 Many of the other results were omitted from the sample, so actives are more common in it than they were.
# Target: Protein Rev (Human immunodeficiency virus type 1 group M subtype B (isolate WMJ22)) (UniProt P05866)
# Sequence (P05866 whole entry, looked up): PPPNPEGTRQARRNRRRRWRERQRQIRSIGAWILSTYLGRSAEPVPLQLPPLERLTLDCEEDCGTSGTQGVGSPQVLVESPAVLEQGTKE
# Assay: HIV-1 Rev-RRE binding inhibitors, primary screen, biochemical, FRET, protein-RNA interaction (AID 704)
# Details: Rev peptide-RRE RNA binding, at 8 µM, stronger effect = higher value
# Method in brief: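 Assay system: Labelled RRE RNA duplex and labelled Rev peptide | Times: 5 min preincubation and 15 min binding, 25 °C | Detection: FRET, ex 480 nm, em 540 and 671 nm | Evaluation: % inhibition of FRET ratio versus controls | Benchmarks: DMSO wells as 0% and neomycin B wells as 100% inhibition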
row,SMILES,inhibition
1,Brc1ccc(C2=CC(c3ccco3)n3ncnc3N2)cc1 (stereo not drawn),124% [fluorescence artefact?] (active)
2,N#C/C(=C(/O)Cc1cccc2ccccc12)c1nc2ccccc2s1,3.55% (inactive)
3,CCOC(=O)c1c(NC(=S)Nc2ccccc2)sc2c1CCN(C)C2,103% [fluorescence artefact?] (active)
4,COCc1cc(C)nc2sc(C(=O)NC3CCCCC3)c(N)c12,12.8% (inactive)
5,CCOc1ccc(CN(Cc2ccco2)S(=O)(=O)c2ccc(-n3cnnn3)c(OC)c2)cc1,18.6% (inactive)
6,CCOC(=O)c1ccccc1NS(=O)(=O)c1ccc(OC)cc1,17.8% (inactive)
7,COC(=O)C1=C(C)OC(N)=C(C#N)C1c1cc(OC)ccc1OC (stereo not drawn),9.18% (inactive)
8,Cc1cc(N2CCN(S(=O)(=O)c3ccc(C)c(C)c3)CC2)c2ccccc2n1,16.5% (inactive)
9,O=C(CC12CC3CC(CC(C3)C1)C2)Nc1ccc2c(c1)COC2=O,11.5% (inactive)
10,O=S(=O)(N1CCCCC1)N1CCNCC1,0.92% (inactive)
11,Cc1cccc(-c2nc3c(c(SCC(=O)N4CCOCC4)n2)CCCC3)c1,12.4% (inactive)
12,CCOc1cc(/C=C2/N=C(c3ccc(C(C)(C)C)cc3)OC2=O)cc(Cl)c1OS(C)(=O)=O,-2.97% (inactive)
13,CC(C)(C)n1nnnc1C(c1ccc(Cl)cc1)N1CCSCC1 (stereo not drawn),3.16% (inactive)
14,N#CC1=C(N)C(C#N)(C#N)[C@H](c2ccsc2)[C@H]2COCC=C12,35.5% (inactive)
15,CCN(CC)c1ccc2cc(C(=O)O)c(=O)oc2c1,11% (inactive)
16,Cc1ccccc1N/N=C/c1ccc(N2CCOCC2)cc1,6.17% (inactive)
17,N#Cc1c(N)n(CCOC(=O)c2ccc(Cl)cc2)c2nc3ccccc3nc12,7.97% (inactive)
18,CCOCN(C(=O)Cn1c(C(C)O)nc2ccccc21)c1c(C)cccc1CC (stereo not drawn),2.37% (inactive)
19,CS(=O)(=O)n1nc(-c2ccccc2)nc1NCc1ccco1,7.66% (inactive)
20,CCOC(=O)c1sc(C)c2c1NC(C)(c1cccc3ccccc13)NC2=O (stereo not drawn),18.2% (inactive)
21,Cc1ccc(Cc2cnc(NC(=O)/C(C#N)=C/c3ccc(-c4cccc([N+](=O)[O-])c4)o3)s2)cc1,5.73% (inactive)

row,SMILES,inhibition
1,OC(COCCC12CC3CC(CC(C3)C1)C2)CN1CCCCC1 (stereo not drawn),-1.79% (inactive)
2,CCc1nnc(NC(=O)c2nc3nccc(C)n3n2)s1,12.3% (inactive)
3,COC(=O)C1=C(C)NC2=C(C(=O)c3ccccc32)C1c1ccc(-c2ccc(C(=O)O)cc2)o1 (stereo not drawn),41.7% (active)
4,COc1ccc(CNC(=O)c2c(C)cc(=O)oc2C)cc1OC,10.2% (inactive)
5,O=C(Nc1ccc(-n2ccnc2P(=O)(O)c2ccccc2)cc1)c1ccccc1Br,-0.76% (inactive)
6,O=c1c2ccccc2nc2n1C(CSc1ccc(Cl)cc1)CN2 (stereo not drawn),6.92% (inactive)
7,Clc1ccc(-n2nnnc2CN2CCCCC2)cc1Cl,1.19% (inactive)
8,O=c1cc(C(F)(F)F)[nH]c(=O)n1C1CCCCC1,8.66% (inactive)
9,Cn1c2c(c(=O)n(C)c1=O)C(c1cccc([N+](=O)[O-])c1)Nc1ccccc1O2 (stereo not drawn),0.04% (inactive)
10,CC1CCN(C(=O)CN(c2ccc(Oc3ccccc3)cc2)S(C)(=O)=O)CC1,2.29% (inactive)
11,CS(=O)(=O)N1CCN(c2cccc(Cl)n2)CC1,3.87% (inactive)
12,CCOC(=O)C1=C(C)NC2=C(C(=O)CC(C)(C)C2)C1c1ccsc1 (stereo not drawn),0.96% (inactive)
13,CCOc1ccc(NC(=O)N(CC(C)C)CC(C)C)cc1,7.89% (inactive)
14,O=C(C1=C(O)C(=O)N(Cc2ccccc2)C1c1ccco1)c1ccco1 (stereo not drawn),0.29% (inactive)
15,COc1ccccc1NC(=O)C1=C(C)NC2=C(C(=O)CCC2)C1c1ccc(C)o1 (stereo not drawn),-3.73% (inactive)
16,Cc1ccc(-c2noc(CSc3nnc(-c4ccncc4)n3-c3ccc(F)cc3)n2)cc1,1.43% (inactive)
17,CC(C)=C1SC(N2CCN(c3cccc(C)c3)CC2)=NC1=O,3.88% (inactive)
18,CC(CO)N1CCS(=O)(=O)CC1 (stereo not drawn),4.13% (inactive)
19,CC(C)OC(=O)CN1C(=O)C(=O)c2ccccc21,9.74% (inactive)
20,CCOc1nnc(C)c2c(C)n(-c3cccc(Cl)c3)nc12,53.5% (active)
21,O=C(c1cc2c(s1)CCC2)N1CCN(c2ccccc2)CC1,-4.48% (inactive)

row,SMILES,inhibition
1,Oc1ccc(-c2onc3ccc(Cl)cc23)cc1,47.9% (active)
2,O=C(C1=C(O)C(=O)N(c2ncccn2)C1c1cccs1)c1ccco1 (stereo not drawn),46.5% (active)
3,CCc1ccc2nc3sc(C(=O)Nc4nnc(CC)s4)c(N)c3cc2c1,89.2% [fluorescence artefact?] (active)
4,CNC(=O)/C(=C\C=C\c1ccccc1)NC(=O)c1ccc([N+](=O)[O-])cc1,3.26% (inactive)
5,Cc1c(C#N)c(NC(=O)c2ccccc2)n(Cc2ccccc2)c1C,2.3% (inactive)
6,Cc1cccn2c(=O)c(/C=C3\SC(=S)N(CC(C)C)C3=O)c(NCCCOC(C)C)nc12,73.4% (active)
7,CCNCCC(=O)N1c2ccccc2Sc2ccc(NC(=O)OCC)cc21,-4.36% (inactive)
8,CS(=O)(=O)c1ccc2c(c1)SC1=NC(=O)/C(=C/c3ccco3)C(=N)N12,36.1% (active)
9,COc1cccc(C(=O)c2cc3ccc(O)cc3oc2=O)c1,2.17% (inactive)
10,Cc1ccc(S(=O)(=O)Nc2nc3ccccc3nc2N2CCc3ccccc3C2)cc1,6.67% (inactive)
11,CCOC(=O)c1[nH]c2ccccc2c1N=C(C)N(CC)CC,65% (active)
12,CC/S(CC1CC1(Cl)Cl)=N\S(=O)(=O)c1ccc(C)cc1 (stereo not drawn),-0.12% (inactive)
13,CC(C)c1ccc(C(=O)NCCCc2ccccc2)cc1,16.8% (inactive)
14,CC1=CC(C)(C)Nc2ccc(OC(=O)C(Cc3ccccc3)N3C(=O)C4CCCCC4C3=O)cc21 (stereo not drawn),-0.51% (inactive)
15,Cc1nn(-c2ccccn2)c2c1C(c1ccncc1)C1=C(CC(C)(C)CC1=O)N2 (stereo not drawn),12.1% (inactive)
16,COc1ccc(C2CC(c3ccc(C)cc3)Nc3nc(N)nn32)cc1 (stereo not drawn),3.26% (inactive)
17,COc1ccc(-c2nn(C)c(=O)c3ccccc23)cc1NC(=O)COc1ccccc1,0.74% (inactive)
18,O=C1COc2ccc(NC(=O)N3CCN(c4ccc(F)cc4)CC3)cc2N1,5.12% (inactive)
19,COCCCNCC(=O)Nc1sc(C)c(C)c1C(=O)OC,1.88% (inactive)
20,Cc1cc(OCCOc2cccc3cccnc23)c(C)cc1Cl,17.3% (inactive)
21,OC(COc1ccc2c(c1)CCC2)CN1CCN(c2cccc(Cl)c2)CC1 (stereo not drawn),13.2% (inactive)

row,SMILES,inhibition
1,CC(=O)c1cc(NC(=O)c2ccccc2)c(=O)oc1/C=C/N(C)C,119% [fluorescence artefact?] (active)
2,Cc1cccc(COc2ccccc2/C=N/Nc2ccc([N+](=O)[O-])cc2)c1,64% (active)
3,CCOc1ccc(C(O)Cc2nc3ccccc3n2C)cc1 (stereo not drawn),-0.15% (inactive)
4,CC1=NN(c2cccc(Cl)c2)C(=O)C12CC(C)=C(C)CS2 (stereo not drawn),16.6% (inactive)
5,COc1nc(NC2CCCCC2)nc(N2CCCCCC2)n1,2.85% (inactive)
6,COc1ccc(-n2nc(C(=O)NCC(=O)Nc3cccc(C)n3)c3ccccc3c2=O)cc1,6.83% (inactive)
7,N#C/C(=C(/O)COc1cccc2ccccc12)c1nc2ccccc2[nH]1,8.41% (inactive)
8,O=C(Nc1sc2c(c1-c1nc3ccccc3[nH]1)CCCC2)C1CC1,12.5% (inactive)
9,CCOC(=O)C1=C(CN2CCc3ccccc32)NC(=O)NC1c1ccc(Cl)cc1 (stereo not drawn),10.3% (inactive)
10,CC(=O)Nc1cccc(Oc2cc(C#N)c(C#N)cc2N2CCOCC2)c1,5.35% (inactive)
11,CN1/C(=C\C=C2\N=C(c3ccc(F)cc3)OC2=O)C(C)(C)c2ccccc21,48.7% (active)
12,Cc1ccc(NC(=O)Nc2ccc3oc(C)nc3c2)cc1,7.33% (inactive)
13,CC1CN(c2nc(-c3ccccc3)nnc2-c2ccccc2)CC(C)O1 (stereo not drawn),8.23% (inactive)
14,CCOC(=O)N1CC=C2C(C#N)=C(N)C(C#N)(C#N)[C@H](c3cccs3)[C@H]2C1,29.8% (inactive)
15,O=C(c1ccc2c(c1)OCO2)N1CCOCC1,2.74% (inactive)
16,CCOC(=O)CSc1ncc(-c2cccc(Cl)c2)cn1,8.5% (inactive)
17,CCOC(=O)c1cc(NC(=O)c2ccc(Cl)cc2)c(=O)oc1-c1ccccc1,10.3% (inactive)
18,Cc1cc(C)cc(OCC(=O)NNC(=O)c2cc3ccccc3oc2=O)c1,3.32% (inactive)
19,O=C(/C=C/c1cc2c(cc1Br)OCO2)NCc1ccc(Cl)cc1,7.84% (inactive)
20,COc1ccc(C2C=C(c3ccc(Br)cc3)Nc3nc(NS(C)(=O)=O)nn32)cc1 (stereo not drawn),83.2% [fluorescence artefact?] (active)
